Residue numbers refer to the chain shown, from its start. Like-named read-outs stand apart in the source and are kept apart here.
What was measured:
[1] = target: T1, PaMx33-Acb2 (Pseudomonas phage PaMx33, UniProt A0A1C8HPQ3); test: biochemical; format: binding; settings: for binding to Acb2 (ITC): WT PaMx33-Acb2
[2] = target: T2, Acb2 protein (PaMx33-Acb2) (Pseudomonas phage PaMx33, UniProt A0A1C8HPQ3); test: Native gel; format: binding, P. aeruginosa phage PaMx33; settings: WT PaMx33-Acb2 14.3 μM
[3] = target: T2, Acb2 protein (PaMx33-Acb2); settings: Figure S1A–B; cited from earlier work
[4] = target: T3, CHI14-Acb2 (Serratia phage CHI14, UniProt A0A1Z1LXK7); test: ITC binding to CHI14-Acb2
T3 sequence (A0A1Z1LXK7 1-96): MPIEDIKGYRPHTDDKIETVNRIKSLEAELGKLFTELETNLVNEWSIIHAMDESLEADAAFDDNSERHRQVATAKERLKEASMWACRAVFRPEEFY

[5] = target: JBD67-Acb2 (Pseudomonas phage JBD67, UniProt P0DX89); test: ITC binding to JBD67-Acb2; set-up: species or system P. aeruginosa phage JBD67
[6] = target: T3, CHI14-Acb2; test: Native gel shift assay with CHI14-Acb2; format: binding
Procedure, shortened: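 Recombinant Acb2, expressed in E. coli BL21 (DE3) with 12 h induction at 18°C, was purified as a His6-SUMO fusion on Ni-NTA, cut with Ulp1, then gel-filtered in 10 mM Tris-HCl pH 8.0, 500 mM NaCl, 5 mM DTT. Protein (14.3 μM) was preincubated 10 min at 18°C with cyclic dinucleotides (1.8, 3.6, 7.2 μM). Samples were run on 5% native polyacrylamide gels and stained with Coomassie blue.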

[7] = target: T1, PaMx33-Acb2; settings: WT Acb2; cited from earlier work
[8] = target: T4-Acb2 (Enterobacteria phage T4, UniProt P13314); test: ITC binding to T4-Acb2; set-up: species or system Escherichia phage T4
[9] = target: T4, Y11A Acb2 mutant (Pseudomonas phage PaMx33, UniProt A0A1C8HPQ3, Y11A); settings: method not stated here; cited from earlier work
[10] = target: T5, K26A Acb2 mutant (Pseudomonas phage PaMx33, UniProt A0A1C8HPQ3, K26A); settings: method not stated here; cited from earlier work
[11] = target: T4, Y11A Acb2 mutant; test: Native gel shift assay with Acb2 Y11A mutant; format: binding, P. aeruginosa phage PaMx33
[12] = target: T6, Acb2 T74A mutant (Pseudomonas phage PaMx33, UniProt A0A1C8HPQ3, T74A); test: ITC binding to PaMx33-Acb2 T74A mutant; set-up: species or system P. aeruginosa phage PaMx33
T6 sequence (A0A1C8HPQ3 1-93 T74A): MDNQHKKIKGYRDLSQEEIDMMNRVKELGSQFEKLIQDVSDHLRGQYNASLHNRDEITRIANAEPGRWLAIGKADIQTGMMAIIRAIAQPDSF

[13] = target: T7, Acb2 R67A mutant (Pseudomonas phage PaMx33, UniProt A0A1C8HPQ3, R67A); test: ITC binding to PaMx33-Acb2 R67A mutant; set-up: species or system P. aeruginosa phage PaMx33; settings: in vitro
T7 sequence (A0A1C8HPQ3 1-93 R67A): T6 sequence (A0A1C8HPQ3 1-93 T74A) with R67A, A74T

[14] = target: T1, PaMx33-Acb2; test: HPLC analysis of cA3 binding and release by Acb2; set-up: species or system P. aeruginosa phage PaMx33
[15] = target: T8, D61R mutant of T4-Acb2 (Enterobacteria phage T4, UniProt P13314, D61R); test: ITC binding to T4-Acb2 D61R mutant; set-up: species or system Escherichia phage T4
T8 sequence (P13314 1-88 D61R): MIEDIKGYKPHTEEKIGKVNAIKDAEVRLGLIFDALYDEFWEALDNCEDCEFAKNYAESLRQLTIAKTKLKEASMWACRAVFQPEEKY

[16] = target: NucC (Pseudomonas aeruginosa, UniProt P0DTF8); test: In vitro NucC activity assay; format: biochemical, P. aeruginosa strain ATCC 27853 (Pa278); settings: cA3 5 nM
[17] = target: T5, K26A Acb2 mutant; test: Native gel shift assay with Acb2 K26A mutant; format: binding, P. aeruginosa phage PaMx33
[18] = target: the molecule itself; test: crystal structure
[19] = target: T9, NucC (Pseudomonas aeruginosa, UniProt P0DTF8); test: In vitro NucC activity assay; format: biochemical, P. aeruginosa strain ATCC 27853 (Pa278); settings: NucC 10 nM, cA3 5 nM, Acb2 50 nM
T9 sequence (P0DTF8 whole entry, looked up): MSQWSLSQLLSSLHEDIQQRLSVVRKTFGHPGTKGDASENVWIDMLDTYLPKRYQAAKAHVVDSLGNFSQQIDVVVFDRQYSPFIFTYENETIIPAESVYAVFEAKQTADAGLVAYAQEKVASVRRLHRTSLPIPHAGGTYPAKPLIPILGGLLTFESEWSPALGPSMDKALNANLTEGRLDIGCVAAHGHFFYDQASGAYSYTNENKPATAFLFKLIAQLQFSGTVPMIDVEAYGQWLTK

T1 sequence (A0A1C8HPQ3 whole entry): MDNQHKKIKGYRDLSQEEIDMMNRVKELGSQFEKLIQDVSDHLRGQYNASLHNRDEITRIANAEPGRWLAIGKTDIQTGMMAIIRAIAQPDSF
T2 sequence (A0A1C8HPQ3 whole entry): as above
JBD67-Acb2, sequence (P0DX89 whole entry): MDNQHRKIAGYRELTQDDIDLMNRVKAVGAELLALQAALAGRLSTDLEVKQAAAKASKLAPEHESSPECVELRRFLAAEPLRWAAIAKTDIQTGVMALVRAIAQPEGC
T4 sequence (A0A1C8HPQ3 whole entry Y11A): as the sequence (A0A1C8HPQ3 whole entry) above, with Y11A counted along it
T5 sequence (A0A1C8HPQ3 whole entry K26A): as the sequence (A0A1C8HPQ3 whole entry) above, with K26A counted along it
T4-Acb2, sequence (P13314 whole entry): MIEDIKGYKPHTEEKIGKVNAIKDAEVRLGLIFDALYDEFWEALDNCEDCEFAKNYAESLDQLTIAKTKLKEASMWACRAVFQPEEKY

## Nc1nc2c(ncn2[C@@H]2O[C@@H]3COP(=O)(O)O[C@@H]4[C@H](O)[C@@H](COP(=O)(O)O[C@H]3[C@H]2O)O[C@H]4n2cnc3c(N)ncnc32)c(=O)[nH]1 [3’,2’-cGAMP]
[1]
  Kd: ~298 nM
[2]
  shift of the Acb2 protein / binding (native gel): significant shift

## Nc1ncnc2c1ncn2[C@@H]1O[C@@H]2COP(=O)(O)O[C@H]3[C@@H](O)[C@H](n4cnc5c(N)ncnc54)O[C@@H]3COP(=O)(O)O[C@H]2[C@H]1O [3’,3’-cAA, c-di-AMP]
[3]
  binding to Acb2 (previous work): binds

## Nc1nc2c(ncn2[C@@H]2O[C@@H]3COP(=O)(O)O[C@H]4[C@@H](O)[C@H](n5cnc6c(N)ncnc65)O[C@@H]4COP(=O)(O)O[C@H]3[C@H]2O)c(=O)[nH]1 [3’,3’-cGAMP]
[4]
  Kd: ~62.4 nM
[5]
  Kd: ~99 nM
[3]
  binding to Acb2 (previous work): binds
[6]
  shift of the CHI14-Acb2 protein (native gel): almost no shift
[7]
  Kd: ~87 nM
[8]
  Kd: ~84.4 nM
[9]
  binding to Y11A Acb2 mutant: lose their binding
[10]
  binding to K26A Acb2 mutant: lose their binding

## Nc1nc2c(ncn2[C@@H]2O[C@@H]3COP(=O)(O)O[C@H]4[C@@H](O)[C@H](n5ccc(=O)[nH]c5=O)O[C@@H]4COP(=O)(O)O[C@H]3[C@H]2O)c(=O)[nH]1 [3’,3’-cUG, 3’,3’-c-UMP-GMP]
[3]
  binding to Acb2 (previous work): binds

## O=c1ccn([C@@H]2O[C@@H]3COP(=O)(O)O[C@H]4[C@@H](O)[C@H](n5ccc(=O)[nH]c5=O)O[C@@H]4COP(=O)(O)O[C@H]3[C@H]2O)c(=O)[nH]1 [3’,3’-cUU, 3’,3’-c-di-UMP]
[3]
  binding to Acb2 (previous work): binds

## Nc1ncnc2c1ncn2[C@@H]1O[C@@H]2COP(=O)(O)O[C@H]3[C@@H](O)[C@H](n4cnc5c(N)ncnc54)O[C@@H]3COP(=O)(O)O[C@H]3[C@@H](O)[C@H](n4cnc5c(N)ncnc54)O[C@@H]3COP(=O)(O)O[C@H]2[C@H]1O [cA3, 3’3’3’-cyclic AMP-AMP-AMP]
[1]
  Kd: ~1.5 nM
[4]; CHI14-Acb2
  binding (ITC): does not bind
[11]
  binding / shift (native gel): significant shift
[5]
  Kd: ~3.5 nM
[12]
  Kd: ~291 nM
[13]
  binding (ITC): abolished
[14]; 40 μM Acb2, 4 μM cA3
  remaining cA3 after incubation with Acb2 (HPLC): depletes any detectable molecules
[14]; proteinase K treatment
  cA3 after proteolysis of Acb2 (HPLC): released back into the buffer unmodified
[15]
  binding (ITC): unable to bind
[8]; T4-Acb2
  binding (ITC): does not bind
[16]; NucC 10 nM
  DNA cleavage activity of NucC: activates
[16]; Acb2 50 nM, proteinase K 1 μM
  NucC activity with cA3 released after proteolysis of WT Acb2: again activated
[17]
  binding / shift (native gel): significant shift
[2]
  shift of the Acb2 protein / binding (native gel): significant shift

## Nc1ncnc2c1ncn2[C@@H]1O[C@@H]2COP(=O)(O)O[C@H]3[C@@H](O)[C@H](n4cnc5c(N)ncnc54)O[C@@H]3COP(=O)(O)O[C@H]3[C@@H](O)[C@H](n4cnc5c(N)ncnc54)O[C@@H]3COP(=O)(O)O[C@H]3[C@@H](O)[C@H](n4cnc5c(N)ncnc54)O[C@@H]3COP(=O)(O)O[C@H]3[C@@H](O)[C@H](n4cnc5c(N)ncnc54)O[C@@H]3COP(=O)(O)O[C@H]3[C@@H](O)[C@H](n4cnc5c(N)ncnc54)O[C@@H]3COP(=O)(O)O[C@H]2[C@H]1O [cA6]
[2]
  shift of the Acb2 protein / binding (native gel): does not shift

## Nc1nc2c(ncn2[C@@H]2O[C@@H]3COP(=O)(O)O[C@H]4[C@@H](O)[C@H](n5cnc6c(N)ncnc65)O[C@@H]4COP(=O)(O)O[C@H]4[C@@H](O)[C@H](n5cnc6c(N)ncnc65)O[C@@H]4COP(=O)(O)O[C@H]3[C@H]2O)c(=O)[nH]1 [cAAG, 3’3’3’-cAAG]
[1]
  Kd: ~2.7 nM
[2]
  shift of the Acb2 protein / binding (native gel): significant shift

## Nc1ccn([C@@H]2O[C@@H]3COP(=O)(O)O[C@H]3[C@H]2O)c(=O)n1 [cCMP]
[1]
  binding to Acb2 (ITC): does not bind
[2]
  shift of the Acb2 protein / binding (native gel): does not bind

## O=c1ccn([C@@H]2O[C@@H]3COP(=O)(O)O[C@H]3[C@H]2O)c(=O)[nH]1 [cUMP]
[1]
  binding to Acb2 (ITC): does not bind
[2]
  shift of the Acb2 protein / binding (native gel): does not bind

B1: Acb2 from P. aeruginosa phage PaMx33 (natural protein, Pseudomonas aeruginosa phage PaMx33, UniProt A0A1C8HPQ3 1-93, looked up)
chain: T6 sequence (A0A1C8HPQ3 1-93 T74A) with A74T
[18]
  stoichiometry N: 6

B2: WT Acb2: anti-CBASS protein Acb2 from P. aeruginosa phage PaMx33, cyclic oligonucleotide sponge (protein)
chain: T6 sequence (A0A1C8HPQ3 1-93 T74A) with A74T
modifications: left off: His6-SUMO, end not stated, cleaved
[19]
  effect on cA3-activated NucC activity: significantly decreased

Source: publication PMC11102597 (Molecular cell, 2023)
